Measured values from different studies.
Target: Beta-adrenergic receptor kinase 1 (GRK2, Homo sapiens, UniProt P25098)
Residues used in one study (P25098 1-689): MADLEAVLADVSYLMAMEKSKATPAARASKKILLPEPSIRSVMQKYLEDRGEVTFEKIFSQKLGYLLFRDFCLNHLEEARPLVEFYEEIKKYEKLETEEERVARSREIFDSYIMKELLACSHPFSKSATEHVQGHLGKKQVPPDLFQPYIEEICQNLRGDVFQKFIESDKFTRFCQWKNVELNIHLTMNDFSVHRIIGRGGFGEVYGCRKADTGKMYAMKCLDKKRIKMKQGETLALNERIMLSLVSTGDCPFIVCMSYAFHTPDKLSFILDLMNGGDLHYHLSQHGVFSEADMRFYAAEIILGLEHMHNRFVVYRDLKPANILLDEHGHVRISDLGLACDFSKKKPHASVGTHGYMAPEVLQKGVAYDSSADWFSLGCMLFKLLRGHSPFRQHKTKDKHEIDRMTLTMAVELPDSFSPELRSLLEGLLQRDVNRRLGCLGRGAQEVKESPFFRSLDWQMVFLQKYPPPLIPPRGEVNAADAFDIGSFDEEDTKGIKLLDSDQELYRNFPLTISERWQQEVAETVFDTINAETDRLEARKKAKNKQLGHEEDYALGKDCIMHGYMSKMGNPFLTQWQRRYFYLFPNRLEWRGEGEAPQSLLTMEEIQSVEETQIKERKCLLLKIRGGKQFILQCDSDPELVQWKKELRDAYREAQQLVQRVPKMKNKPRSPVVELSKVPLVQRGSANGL

Compound	assay	setting	measurement	result
Cc1ccc(C(=O)Nc2ccc(CN3CCN(C)CC3)c(C(F)(F)F)c2)cc1C#Cc1cnc2cccnn12	enzyme activity, inhibitor	23.5 nM	remaining activity	77%
O=C(O)[C@H]1[C@H](Cn2nnc3ccccc3c2=O)CC[C@@H]1C(=O)c1ccc(OCCC2CCOCC2)cc1	cell-free assay, competition with immobilised ligand	1 µM	remaining binding	61%
O=C1NC(=O)c2cc(Nc3ccc(F)cc3)c(Nc3ccc(F)cc3)cc21	cell-free assay	0.5 µM	remaining signal	104%
CCCS(=O)(=O)Nc1ccc(F)c(C(=O)c2c[nH]c3ncc(-c4ccc(Cl)cc4)cc23)c1F	enzyme activity, inhibitor	1 µM	inhibition	< 20%
O=C(Nc1cnn(-c2csc(C(=O)NC3COC3)c2)c1)Nc1c(F)cccc1Cl	enzyme activity, inhibitor	5 µM	remaining activity	106%
CN1CC(Oc2cnc(C#N)cc2-c2ccn3nc(NC(=O)C4CC4)cc3c2)C1	enzyme activity, inhibitor	1 µM	inhibition	5%
c1ccc(CNc2nc(N3CCOc4ccccc43)nc3c2CCCC3)cc1	target engagement in cells, inhibitor, chemoproteomics	20 mM	inhibition	-6.7%
CC1CCCN1c1nccc(-c2cnn3ncccc23)n1 (stereo not shown)	binding, competition with immobilised ligand	1 µM	remaining binding	69%
O=C(NS(=O)(=O)c1ccc(NCC2CCOCC2)c([N+](=O)[O-])c1)c1ccc(N2CCN(Cc3ccc(C(F)(F)F)cc3-c3ccc(Cl)cc3)CC2)cc1Oc1cnc2[nH]ccc2c1	cell-free assay, competition with immobilised ligand	1 µM	remaining binding	91%
Nc1ncnc2occ(-c3ccc(NC(=O)Nc4cc(C(F)(F)F)ccc4F)cc3)c12	cell-free assay, inhibitor	20 µM	remaining signal	81%
Cc1ccc(C(=O)NCc2ccsc2)cc1C#Cc1cn(C(C)C)c2ncnc(N)c12	enzyme activity, inhibitor	1 µM	activity vs control	101%
CCc1ccccc1C(=O)Nc1n[nH]c2c(C)c(F)c(C3C(C#N)=C(C)N(C)C(C)=C3C#N)cc12	cell-free assay, competition with immobilised ligand	1 µM	remaining binding	100%
CC(C)(C)c1nc2c(s1)c1nc(N)ncc1c1ccc(NS(=O)(=O)c3c(F)cccc3F)c(F)c12	enzyme activity, inhibitor, radiometric	1 µM	remaining activity	90%
CC(C)(O)[C@H]1CC[C@H](Nc2ccc3ncc(-c4cccc(C(F)(F)F)c4)n3n2)CC1	enzyme activity, inhibitor	1 µM	remaining activity	116%
O=C(Nc1cccnn1)N1CC(C/C=C/c2cncc(Oc3ccc(C(F)(F)F)cn3)n2)C1	cell-free assay, competition with immobilised ligand	1 µM	remaining binding	96%
COc1cc2ncnc(Nc3ccc(Oc4ccccc4)cc3C)c2cc1OC	enzyme activity, inhibitor	1 µM	inhibition	-1%
